The nature of experiment [1]: Inhibition of Hsp90. The method, boiled down: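 Thermally denatured firefly luciferase refolded in rabbit reticulocyte lysate at room temperature. Run in triplicate and repeated at least twice; luminescence read with 10 s integration. IC50 is the concentration that cuts recovery of luciferase activity by 50% versus DMSO. Linearity checked by anti-luciferase Western blot over the time course.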

The target in experiment [2] is T1, Heat shock protein HSP90 (Homo sapiens, UniProt P07900+P08238). As to the kind of experiment: Inhibition of Hsp90 in human MCF7 cells assessed as induction of Raf degradation after 36 hrs by Western blot analysis. The experiment is classed as cell-based. The method, boiled down: (§1)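 MCF-7 cells grown in DMEM:Ham's F-12 (1:1) with nonessential amino acids, 2 mM L-glutamine, antibiotics and 10% FBS. Seeded at 1 × 10^6 per dish, attached overnight, treated with varying concentrations for 36 h at 37 °C, 5% CO2. Harvested for Western blot of client proteins. Controls were GA 500 nM and DMSO.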
In general terms: In western blotting, separated proteins are transferred to a membrane and probed.

Experiment [3] is filed under the species Oryctolagus cuniculus. The experiment can be described thus: Inhibition of Hsp90-dependent activation of heme-regulated Eif2-alpha kinase in heme-deficient rabbit reticulocyte lysate at 100 uM.
For experiment [4], the species on record is Oryctolagus cuniculus. The experiment can be described thus: Inhibition of Hsp90-dependent maturation and activation of heme-regulated eIF2-alpha kinase in heme-deficient rabbit reticulocyte lysate at 100 uM.
The species named for a further experiment is Bos taurus. As to the kind of experiment: Inhibition of ATPase activity of bovine Hsp70 at upto 400 uM. An outline of the steps: (§2)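 Intrinsic ATPase measured with purified chaperone (bovine Hsp70 or bacterial DnaK, 1 µM) and 1 mM ATP, 3 h at 37 °C, compound or DMSO. Malachite green-molybdate added, then quenched with 3% sodium citrate; absorbance read at 620 nm. Compound tested up to 400 µM. Result is % of solvent control, mean of triplicates.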

The target of experiment [5] is T1, Heat shock protein HSP90. As to the kind of experiment: Inhibition of Hsp90 in human SkBr3 cells assessed as induction of Her2 degradation by ELISA. The experiment is classed as cell-based. An outline of the steps:
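SkBr3 cells seeded at 3000/well, attached overnight, then treated 24 h. Washed with ice-cold PBS/1% Tween and fixed with -20 °C methanol, 10 min at 4 °C. Blocked in 5% BSA/PBST 1 h. Rabbit anti-Her2 (1:500) overnight at 4 °C, then HRP anti-rabbit (1:1000) 2 h at rt; chemiluminescence read. IC50 from three experiments in triplicate.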
A general note: An ELISA detects its analyte on a solid surface through an enzyme-linked reagent.

In experiment [6] the target is T1, Heat shock protein HSP90. As to the kind of experiment: Inhibition of Hsp90 in human MCF7 cells assessed as induction of ERalpha degradation after 36 hrs by Western blot analysis. It counts as cell-based. The method, boiled down: as §1
In experiment [7] the target is T1, Heat shock protein HSP90. The experiment can be described thus: Inhibition of Hsp90 in human MCF7 cells assessed as induction of Akt degradation after 36 hrs by Western blot analysis. The experiment is classed as cell-based. An outline of the steps: as §1
Experiment [8] can be described thus: Inhibition of ATPase activity of bacterial DnaK at upto 400 uM. An outline of the steps: as §2
The species entered for experiment [9] is Oryctolagus cuniculus. The experiment can be described thus: Inhibition of Hsp90-dependent luciferase refolding in rabbit reticulocyte at 100 uM after 20 mins.
Another experiment concerns SK-BR-3. As to the kind of experiment: Antiproliferative activity against human SkBr3 cells ERalpha-negative and overexpressing Her2.
A short description of experiment [10]: Effect on binding of Hsp90 to HR1 relative to control.
For another experiment, the system named is MCF7. The experiment can be described thus: Antiproliferative activity against human MCF7 cells expressing ERalpha. It counts as functional, cell-based. An outline of the steps: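 MCF-7 cells (ERα-positive human breast cancer) grown in 1:1 DMEM:Ham's F-12 with nonessential amino acids, 2 mM L-glutamine, streptomycin, penicillin and 10% FBS at 37 °C, 5% CO2. Antiproliferative IC50 derived from three separate experiments, each run in triplicate.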

Experiment [11] deals with T1, Heat shock protein HSP90. As to the kind of experiment: Inhibition of Hsp90 in human MCF7 cells assessed as induction of Her2 degradation after 36 hrs by Western blot analysis. The experiment is classed as cell-based.
The target in experiment [12] is T1, Heat shock protein HSP90. As to the kind of experiment: Inhibition of Hsp90 in human MCF7 cells assessed as induction of actin degradation after 36 hrs by Western blot analysis. The experiment is classed as cell-based. The method, boiled down: as §1
Experiment [13] in a line: Inhibition of Hsp90 in cell based assay.

The source of these data is ChEMBL document CHEMBL1141356, “Derrubone, an inhibitor of the Hsp90 protein folding machinery” (J Nat Prod, 2007).

The IC50 is the point on the concentration scale where inhibition reaches its midpoint.

Activity calls are given as the source filed them. No cut-off for these calls is given here. Some results are limits rather than exact numbers.

For the compound `COc1cc(OC)c2c(OC)c(-c3ccc4c(c3)OCO4)c(=O)oc2c1`, the result in experiment [1] was inactive.
`C[C@@H]1C[C@H]2O[C@@H]2C=C/C=C/C(=O)Cc2c(Cl)c(O)cc(O)c2C(=O)O1` [RADICICOL] showed a half-inhibitory concentration (IC50) in [1] below 0.1 µM.
`CC(C)=CCc1c(O)cc2occ(-c3ccc4c(c3)OCO4)c(=O)c2c1O` [DERRUBONE]: the result at Heat shock protein HSP90 [2], in the experiment filed under Oryctolagus cuniculus [3], in the experiment listed under Oryctolagus cuniculus [4], at Heat shock protein HSP90 [6], on Heat shock protein HSP90 [7] and in the experiment filed under Oryctolagus cuniculus [9] was Active. The outcome on Heat shock protein HSP90 [11] and at Heat shock protein HSP90 [12] was Active. Further, the result (in the experiment filed under Bos taurus; in experiment [8]) was inactive. Further, the half-maximal inhibitory concentration (IC50) came out at 14 µM at Heat shock protein HSP90 [5], 0.23 µM in experiment [1], 12 µM in the experiment on SK-BR-3 and 9 µM with MCF7. Further, the Activity in [10] was 46%.
As for `COC1=C2C[C@@H](C)C[C@H](OC)[C@H](O)[C@@H](C)/C=C(\C)[C@H](OC(N)=O)[C@@H](OC)/C=C\C=C(/C)C(=O)NC(=CC1=O)C2=O` (stereo in doubt) [GELDANAMYCIN], the half-maximal inhibitory concentration (IC50) in experiment [1] is below 0.1 µM. In addition, in [10], the Activity stood at 80%.
For the compound `COc1ccc(-c2c(O)c3c(OC)c4c(cc3oc2=O)OC(C)(C)C=C4)cc1`, in experiment [1], the result was inactive.
In experiment [13], `CO[C@@H]1[C@@H](OC(N)=O)[C@@H](O)[C@H](Oc2ccc3c(O)c(NC(=O)c4ccc(O)c(CC=C(C)C)c4)c(=O)oc3c2C)OC1(C)C` [NOVOBIOCIN] gave a half-inhibitory concentration (IC50) of 500 µM.
With `CC1(C)C=Cc2c(cc3occ(-c4ccc5c(c4)OCO5)c(=O)c3c2O)O1`, the outcome in experiment [1] was inactive.
The same measure, in the same setting: as for `COc1cc(OC)c2c(=O)c(-c3ccc4c(c3)OCO4)coc2c1`, the entry is “inactive”.
